Reference: ChEMBL document CHEMBL1144492, “Novel T-type calcium channel blockers: dioxoquinazoline carboxamide derivatives” (Bioorg Med Chem, 2007)
Activity calls are given as the source filed them. The calls are words filed in the database; no cut-off is given here.

Assays:
[1] = target: T1, Voltage-dependent T-type calcium channel subunit alpha-1G (Homo sapiens, UniProt O43497); test: Inhibition of T-type calcium channel Cav3.1 with alpha-1G subunit expressed in HEK293 cells at 100 uM by FDSS6000 assay; assay type: cell-based
How it was run: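 HEK293 cells stably expressing α1G plus Kir2.1, grown in DMEM/10% FBS with geneticin and puromycin, plated at 4 × 10^4 cells/well and used next day. Loaded 60 min at room temperature with 5 µM fluo3/AM in Hepes-buffered saline, pH 7.4. Channels opened by depolarization with 70 mM KCl in buffer containing 10 mM CaCl2. Rise in intracellular Ca2+ read by fluorescence on FDSS6000.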

[2] = target: T1, Voltage-dependent T-type calcium channel subunit alpha-1G; test: Inhibition of T-type calcium channel Cav3.1 with alpha-1G subunit by patch clamp assay
[3] = 10 uM, in the assay text read “at 10 uM” for “at 100 uM”

T1 sequence (O43497 whole entry): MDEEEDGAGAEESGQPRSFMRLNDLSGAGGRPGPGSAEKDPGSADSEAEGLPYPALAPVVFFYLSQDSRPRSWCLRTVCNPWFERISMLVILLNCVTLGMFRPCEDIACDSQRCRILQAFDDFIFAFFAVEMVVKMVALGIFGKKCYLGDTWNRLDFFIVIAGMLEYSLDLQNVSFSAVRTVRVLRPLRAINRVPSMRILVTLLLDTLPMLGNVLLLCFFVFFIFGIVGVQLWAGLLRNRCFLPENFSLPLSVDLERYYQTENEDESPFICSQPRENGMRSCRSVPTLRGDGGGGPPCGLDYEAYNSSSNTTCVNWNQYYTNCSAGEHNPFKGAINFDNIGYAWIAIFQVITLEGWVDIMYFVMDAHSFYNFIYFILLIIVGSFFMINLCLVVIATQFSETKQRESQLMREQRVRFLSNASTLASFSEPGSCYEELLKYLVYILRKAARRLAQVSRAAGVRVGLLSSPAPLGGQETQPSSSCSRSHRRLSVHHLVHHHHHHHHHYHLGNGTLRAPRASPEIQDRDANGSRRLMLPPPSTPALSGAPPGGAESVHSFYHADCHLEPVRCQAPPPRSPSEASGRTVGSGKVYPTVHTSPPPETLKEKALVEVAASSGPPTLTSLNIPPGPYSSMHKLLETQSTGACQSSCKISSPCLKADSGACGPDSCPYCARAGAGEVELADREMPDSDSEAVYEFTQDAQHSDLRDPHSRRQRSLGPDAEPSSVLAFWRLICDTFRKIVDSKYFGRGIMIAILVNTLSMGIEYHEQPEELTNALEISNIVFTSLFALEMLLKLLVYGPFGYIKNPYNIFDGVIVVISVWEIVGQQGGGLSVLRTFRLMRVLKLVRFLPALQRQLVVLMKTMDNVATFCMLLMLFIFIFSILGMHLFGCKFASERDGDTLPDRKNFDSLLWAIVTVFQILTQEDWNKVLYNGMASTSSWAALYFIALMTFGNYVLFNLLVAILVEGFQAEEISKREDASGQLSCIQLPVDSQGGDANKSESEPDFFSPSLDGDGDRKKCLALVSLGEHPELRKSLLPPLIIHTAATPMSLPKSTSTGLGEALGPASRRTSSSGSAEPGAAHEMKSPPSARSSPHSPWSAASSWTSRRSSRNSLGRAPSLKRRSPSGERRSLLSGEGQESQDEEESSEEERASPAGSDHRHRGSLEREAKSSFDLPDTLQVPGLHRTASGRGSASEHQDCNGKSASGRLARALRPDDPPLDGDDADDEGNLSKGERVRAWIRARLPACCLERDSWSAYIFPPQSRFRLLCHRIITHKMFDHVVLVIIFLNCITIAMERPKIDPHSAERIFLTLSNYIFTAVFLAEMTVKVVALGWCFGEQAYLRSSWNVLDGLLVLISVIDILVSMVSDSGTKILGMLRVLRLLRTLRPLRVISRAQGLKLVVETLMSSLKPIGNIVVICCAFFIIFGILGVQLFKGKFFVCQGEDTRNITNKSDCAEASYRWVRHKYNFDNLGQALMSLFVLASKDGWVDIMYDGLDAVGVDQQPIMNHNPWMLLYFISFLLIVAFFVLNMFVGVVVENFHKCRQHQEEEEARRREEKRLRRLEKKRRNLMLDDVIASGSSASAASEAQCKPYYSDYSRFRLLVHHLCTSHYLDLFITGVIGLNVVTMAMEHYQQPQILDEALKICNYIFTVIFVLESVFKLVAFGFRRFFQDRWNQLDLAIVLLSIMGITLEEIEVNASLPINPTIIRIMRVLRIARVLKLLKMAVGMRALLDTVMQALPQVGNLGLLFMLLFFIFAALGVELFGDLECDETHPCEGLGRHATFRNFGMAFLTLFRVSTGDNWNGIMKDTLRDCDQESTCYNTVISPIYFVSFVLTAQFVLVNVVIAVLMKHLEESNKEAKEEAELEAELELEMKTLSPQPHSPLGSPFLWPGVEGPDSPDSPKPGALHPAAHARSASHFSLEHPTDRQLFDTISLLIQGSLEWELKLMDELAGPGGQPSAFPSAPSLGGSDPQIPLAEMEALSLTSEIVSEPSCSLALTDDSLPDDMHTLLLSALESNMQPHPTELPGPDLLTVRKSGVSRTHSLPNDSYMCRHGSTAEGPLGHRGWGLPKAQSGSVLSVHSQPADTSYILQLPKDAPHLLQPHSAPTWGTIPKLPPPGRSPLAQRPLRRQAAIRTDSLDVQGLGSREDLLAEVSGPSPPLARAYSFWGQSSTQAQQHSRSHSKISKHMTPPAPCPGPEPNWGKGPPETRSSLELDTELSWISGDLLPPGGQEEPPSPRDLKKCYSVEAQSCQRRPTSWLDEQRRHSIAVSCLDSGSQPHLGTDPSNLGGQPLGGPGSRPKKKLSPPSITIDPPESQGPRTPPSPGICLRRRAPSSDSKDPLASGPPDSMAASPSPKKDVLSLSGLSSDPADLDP

| inhibition ([1]; 100 uM) | SMILES | also measured |
| --- | --- | --- |
| 4.3% | O=C(NCCN1CCCC1)c1ccc2c(=O)n(-c3cccc(F)c3)c(=O)[nH]c2c1 | – |
| 34.2% | O=C(NCCCN1CCCC1)c1ccc2c(=O)n(Cc3ccc(F)cc3)c(=O)[nH]c2c1 | – |
| 47.2% | O=C(NCCN1CCCC1)c1ccc2c(=O)n(Cc3ccc(F)cc3)c(=O)[nH]c2c1 | – |
| 24.9% | O=C(NCCN1CCCC1)c1ccc2c(=O)n(Cc3ccccc3F)c(=O)[nH]c2c1 | – |
| 3.8% | O=C(NCCN1CCOCC1)c1ccc2c(=O)n(-c3cccc(F)c3)c(=O)[nH]c2c1 | – |
| 6.5% | O=C(NCCN1CCCC1)c1ccc2c(=O)n(-c3ccccc3F)c(=O)[nH]c2c1 | – |
| 13.1% | COc1cccc(-n2c(=O)[nH]c3cc(C(=O)NCCN4CCCC4)ccc3c2=O)c1 | – |
| 39.4% | COc1ccc(Cn2c(=O)[nH]c3cc(C(=O)NCCN4CCCC4)ccc3c2=O)cc1 | – |
| 64.6% | O=C(NCCN1CCCCC1)c1ccc2c(=O)n(Cc3cccc(F)c3)c(=O)[nH]c2c1 | IC50 [2]: 16.9 µM |
| 10.5% | COc1ccc(-n2c(=O)[nH]c3cc(C(=O)NCCN4CCCC4)ccc3c2=O)cc1 | – |
| 1.5% | COc1ccccc1-n1c(=O)[nH]c2cc(C(=O)NCCCN3CCCC3)ccc2c1=O | – |
| 12.5% | O=C(NCCN1CCCCC1)c1ccc2c(=O)n(-c3ccc(F)cc3)c(=O)[nH]c2c1 | – |
| 62.9% | COc1cccc(Cn2c(=O)[nH]c3cc(C(=O)NCCN4CCCCC4)ccc3c2=O)c1 | – |
| 7.2% | O=C(NCCN1CCCCC1)c1ccc2c(=O)n(-c3ccccc3F)c(=O)[nH]c2c1 | – |
| 17.6% | Cn1c(=O)[nH]c2cc(C(=O)NCCN3CCCCC3)ccc2c1=O | – |
| 3.4% | O=C(NCCN1CCCCC1)c1ccc2c(=O)n(-c3cccc(F)c3)c(=O)[nH]c2c1 | – |
| 9.2% | O=C(NCCCN1CCOCC1)c1ccc2c(=O)n(-c3ccc(F)cc3)c(=O)[nH]c2c1 | – |
| 65% | O=C(NCCN1CCCCC1)c1ccc2c(=O)n(Cc3ccc(F)cc3)c(=O)[nH]c2c1 | IC50 [2]: 9.23 µM |

Second part, the compound before the results:

| SMILES | inhibition ([1]; 100 uM) | also measured |
| --- | --- | --- |
| COc1cccc(Cn2c(=O)[nH]c3cc(C(=O)NCCN4CCCC4)ccc3c2=O)c1 | 27.8% | – |
| COc1ccc(-n2c(=O)[nH]c3cc(C(=O)NCCCN4CCCC4)ccc3c2=O)cc1 | – | Activity ([1]; 100 uM): inactive |
| CCCn1c(=O)[nH]c2cc(C(=O)NCCN3CCCC3)ccc2c1=O | 6.7% | – |
| O=C(NCCCN1CCCC1)c1ccc2c(=O)n(Cc3ccccc3Cl)c(=O)[nH]c2c1 | – | inhibition [1, 3]: 6.2% |
| CCCn1c(=O)[nH]c2cc(C(=O)NCCCN3CCOCC3)ccc2c1=O | 9.2% | – |
| CC1CCCCN1CCCNC(=O)c1ccc2c(=O)n(Cc3cccc(F)c3)c(=O)[nH]c2c1 (centres undefined) | 47.8% | – |
| CCC1CCCCN1CCNC(=O)c1ccc2c(=O)n(Cc3ccc(OC)cc3)c(=O)[nH]c2c1 (centres undefined) | – | IC50 [2]: 5.97 µM |
| CN1CCN(CCCNC(=O)c2ccc3c(=O)n(Cc4cccc(F)c4)c(=O)[nH]c3c2)CC1 | 8.3% | – |
| CC1CCCCN1CCCNC(=O)c1ccc2c(=O)n(-c3cccc(F)c3)c(=O)[nH]c2c1 (centres undefined) | – | Activity ([1]; 100 uM): inactive |
| CCCn1c(=O)[nH]c2cc(C(=O)NCCCN3CCCCC3C)ccc2c1=O (centres undefined) | 12.5% | – |
| O=C(NCCCN1CCOCC1)c1ccc2c(=O)n(-c3ccccc3F)c(=O)[nH]c2c1 | 2.8% | – |
| O=C(NCCCN1CCOCC1)c1ccc2c(=O)n(Cc3ccc(Cl)cc3)c(=O)[nH]c2c1 | – | inhibition [1, 3]: 9.7% |
| Cn1c(=O)[nH]c2cc(C(=O)NCCN3CCCC3)ccc2c1=O | – | Activity ([1]; 100 uM): inactive |
| CCCn1c(=O)[nH]c2cc(C(=O)NCCCN3CCN(C)CC3)ccc2c1=O | – | Activity ([1]; 100 uM): inactive |
| CCC1CCCCN1CCCNC(=O)c1ccc2c(=O)n(Cc3ccc(F)cc3)c(=O)[nH]c2c1 (centres undefined) | 68.3% | IC50 [2]: 3.31 µM |
| COc1ccc(-n2c(=O)[nH]c3cc(C(=O)NCCCN4CCN(C)CC4)ccc3c2=O)cc1 | – | Activity ([1]; 100 uM): inactive |
| CCC1CCCCN1CCCNC(=O)c1ccc2c(=O)n(Cc3ccccc3Cl)c(=O)[nH]c2c1 (centres undefined) | – | IC50 [2]: 2.79 µM |
| O=C(NCCN1CCCCC1)c1ccc2c(=O)n(Cc3ccc(Cl)cc3)c(=O)[nH]c2c1 | – | IC50 [2]: 2.08 µM |
| CN1CCN(CCCNC(=O)c2ccc3c(=O)n(-c4ccccc4F)c(=O)[nH]c3c2)CC1 | 2.4% | – |

| SMILES | inhibition ([1]; 100 uM) | also measured |
| --- | --- | --- |
| O=C(NCCN1CCCCC1)c1ccc2c(=O)n(C3CCCCC3)c(=O)[nH]c2c1 | 52.2% | – |
| CN1CCN(CCCNC(=O)c2ccc3c(=O)n(Cc4ccc(F)cc4)c(=O)[nH]c3c2)CC1 | 25.5% | – |
| CCC1CCCCN1CCNC(=O)c1ccc2c(=O)n(Cc3ccc(Cl)cc3)c(=O)[nH]c2c1 (centres undefined) | – | IC50 [2]: 3.38 µM |
| COc1cccc(Cn2c(=O)[nH]c3cc(C(=O)NCCCN4CCN(C)CC4)ccc3c2=O)c1 | 20.1% | – |
| O=C(NCCN1CCOCC1)c1ccc2c(=O)n(-c3ccc(F)cc3)c(=O)[nH]c2c1 | – | Activity ([1]; 100 uM): inactive |
| CCCn1c(=O)[nH]c2cc(C(=O)NCCN3CCOCC3)ccc2c1=O | – | Activity ([1]; 100 uM): inactive |
| CC1CCCCN1CCCNC(=O)c1ccc2c(=O)n(Cc3ccc(Cl)cc3)c(=O)[nH]c2c1 (centres undefined) | – | IC50 [2]: 3.72 µM |
| COc1cccc(-n2c(=O)[nH]c3cc(C(=O)NCCN4CCCCC4)ccc3c2=O)c1 | – | Activity ([1]; 100 uM): inactive |
| COc1ccc(Cn2c(=O)[nH]c3cc(C(=O)NCCCN4CCCCC4C)ccc3c2=O)cc1 (centres undefined) | 42.3% | – |
| CC1CCCCN1CCCNC(=O)c1ccc2c(=O)n(Cc3ccccc3F)c(=O)[nH]c2c1 (centres undefined) | 13.9% | – |
| COc1cccc(Cn2c(=O)[nH]c3cc(C(=O)NCCCN4CCOCC4)ccc3c2=O)c1 | 28.9% | – |
| COc1ccc(Cn2c(=O)[nH]c3cc(C(=O)NCCCN4CCCC4)ccc3c2=O)cc1 | 26.8% | – |
| CC1CCCCN1CCCNC(=O)c1ccc2c(=O)n(Cc3ccc(F)cc3)c(=O)[nH]c2c1 (centres undefined) | 56.6% | IC50 [2]: 4.63 µM |
| COc1cccc(Cn2c(=O)[nH]c3cc(C(=O)NCCCN4CCCC4)ccc3c2=O)c1 | 13.2% | – |
| COc1cccc(Cn2c(=O)[nH]c3cc(C(=O)NCCCN4CCCCC4C)ccc3c2=O)c1 (centres undefined) | 36.9% | – |
| COc1ccc(-n2c(=O)[nH]c3cc(C(=O)NCCCN4CCCCC4C)ccc3c2=O)cc1 (centres undefined) | 1.5% | – |
| COc1cccc(-n2c(=O)[nH]c3cc(C(=O)NCCCN4CCCC4)ccc3c2=O)c1 | – | Activity ([1]; 100 uM): inactive |
| COc1ccc(Cn2c(=O)[nH]c3cc(C(=O)NCCN4CCOCC4)ccc3c2=O)cc1 | – | Activity ([1]; 100 uM): inactive |
| CC1CCCCN1CCCNC(=O)c1ccc2c(=O)n(C3CCCCC3)c(=O)[nH]c2c1 (centres undefined) | 48.3% | – |

| SMILES | inhibition ([1]; 100 uM) | also measured |
| --- | --- | --- |
| CC1CCCCN1CCCNC(=O)c1ccc2c(=O)n(C)c(=O)[nH]c2c1 (centres undefined) | 8.5% | – |
| O=C(NCCCN1CCCCC1)c1ccc2c(=O)n(Cc3ccc(Cl)cc3)c(=O)[nH]c2c1 | – | IC50 [2]: 1.95 µM |
| CCCn1c(=O)[nH]c2cc(C(=O)NCCN3CCCCC3)ccc2c1=O | 18% | – |
| COc1cccc(-n2c(=O)[nH]c3cc(C(=O)NCCCN4CCCCC4C)ccc3c2=O)c1 (centres undefined) | 12.3% | – |
| COc1ccccc1Cn1c(=O)[nH]c2cc(C(=O)NCCCN3CCCCC3C)ccc2c1=O (centres undefined) | 12.7% | – |
| CCC1CCCCN1CCNC(=O)c1ccc2c(=O)n(Cc3ccc(F)cc3)c(=O)[nH]c2c1 (centres undefined) | – | IC50 [2]: 7.98 µM |
| CCC1CCCCN1CCCNC(=O)c1ccc2c(=O)n(Cc3ccc(Cl)cc3)c(=S)[nH]c2c1 (centres undefined) | – | IC50 [2]: 0.1 µM |
| O=C(NCCCN1CCOCC1)c1ccc2c(=O)n(-c3cccc(F)c3)c(=O)[nH]c2c1 | 15.1% | – |
| CN1CCN(CCCNC(=O)c2ccc3c(=O)n(C)c(=O)[nH]c3c2)CC1 | 3.4% | – |
| CN1CCN(CCCNC(=O)c2ccc3c(=O)n(Cc4ccccc4F)c(=O)[nH]c3c2)CC1 | 7.3% | – |
| O=C(NCCCN1CCOCC1)c1ccc2c(=O)n(C3CCCCC3)c(=O)[nH]c2c1 | 36.3% | – |
| O=C(NCCCN1CCOCC1)c1ccc2c(=O)n(Cc3ccc(F)cc3)c(=O)[nH]c2c1 | – | Activity ([1]; 100 uM): inactive |
| O=C(NCCN1CCCC1)c1ccc2c(=O)n(C3CCCCC3)c(=O)[nH]c2c1 | 57.7% | IC50 [2]: 7.96 µM |
| O=C(NCCCN1CCCC1)c1ccc2c(=O)n(Cc3cccc(F)c3)c(=O)[nH]c2c1 | 9.8% | – |
| COc1ccc(Cn2c(=O)[nH]c3cc(C(=O)NCCCN4CCOCC4)ccc3c2=O)cc1 | 36% | – |
| O=C(NCCN1CCCC1)c1ccc2c(=O)n(Cc3ccc(Cl)cc3)c(=O)[nH]c2c1 | – | IC50 [2]: 2.46 µM |
| O=C(NCCCN1CCCC1)c1ccc2c(=O)n(-c3cccc(F)c3)c(=O)[nH]c2c1 | – | Activity ([1]; 100 uM): inactive |
| CCC1CCCCN1CCCNC(=O)c1ccc2c(=O)n(Cc3ccc(Cl)cc3)c(=O)[nH]c2c1 (centres undefined) | – | IC50 [2]: 1.52 µM |
